Only a selection was taken, and hits are over-represented in it overall.
UPR XBP1 act: adaptive UPR (XBP1) activation. CHO-XBP1 luciferase reporter, IRE1-XBP1 UPR activation, luminescence; percent of tunicamycin response, DMSO as zero. activation, % at 20 µM. 0.33% of 330,000 active. AID 463104;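 active means versus positive control, 20 µM dose yields 30% or more activation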;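 further: 100% = tunicamycin at 10 µg/mL and 0% = DMSO only wells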
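Assay system: CHO-XBP1 luciferase reporter cells; Schedule: 6 h treatment, 37 °C; Detection: glow luminescence from Steady-Glo reagent; Benchmarks: high control tunicamycin 10 µg/mL final, low control DMSO vehicle only.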
Jurkat NFkB inh: lowers PMA/ionomycin-induced NF-kB signal in Jurkat cells; PMA/ionomycin-induced NF-kB luciferase reporter, luminescence; inhibition, % at 4 µM; 0.53% of 330,000 active; AID 435003; in the data active means inhibition above about 50%
CHOP inh: inhibitors of CHOP induction in ER stress response; CHO-K1 CHOP-promoter luciferase, tunicamycin-induced, 15-18 h; inhibition, % at 10 µM; 3.8% of 220,000 active;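 active means compounds that reduced the stress-induced luciferase reporter signal by more than about 70% of percent inhibition, limit read from the data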;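 further: 0% = tunicamycin plus vehicle and 100% = wells without tunicamycin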
UPR CHOP act: activators of apoptotic arm of unfolded protein response (CHOP). 0.34% of 330,000 active. activation, % at 10 µM. CHO-CHOP luciferase reporter, UPR activation, luminescence; percent of tunicamycin response over DMSO baseline. AID 449763;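 active means at 10 µM dose, activation of 40% or more, normalized to positive control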;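 further: 100% = tunicamycin at 10 µg/mL and 0% = DMSO alone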
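Assay system: CHO cells with stable CHOP pathway luciferase reporter; Buffer or medium: F12 plus 10% serum; Times: 16-18 h cell attachment, then 6 h compound exposure, 37 °C; Signal: luciferase luminescence; Read-out basis: percent activation relative to tunicamycin control; Control set: tunicamycin high control, DMSO low control.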
697 NFkB inh: inhibitors of the PMA/ionomycin-induced NF-kB reporter in 697 B cells; 697 B-cell NF-kB luciferase reporter, 16 h; inhibition, % at 4 µM; 0.33% of 330,000 active; AID 435022; in the data active means inhibition above about 35%
Numbers without * were called inactive; · = no result given.

SMILES	UPR XBP1 act	Jurkat NFkB inh	CHOP inh	UPR CHOP act	697 NFkB inh
COc1cc(C(=O)Oc2cccc(Nc3ncnc4ccccc34)c2)cc(OC)c1OC	2	-7	92*	0	-75
COCCn1c(=NC(=O)c2sc3ccccc3c2Cl)sc2cc(S(N)(=O)=O)ccc21	-1	-18	75*	-1	0
CCOc1cccc(/C=N/NC(=O)c2ccc3c(c2)OCCO3)c1O	3	18	·	5	-52
CCOC(=O)c1c(-c2ccc(F)cc2)csc1NC(=O)C1CCCO1 (configuration not stated)	-3	-13	75*	-2	-39
C=CCN1CCc2cc(O)c(O)cc2C(c2ccccc2)C1 (configuration not stated)	-8	-10	95*	-1	1
COC(=O)c1c(NC(NC(=O)C(C)(C)C)C(Cl)(Cl)Cl)sc2c1CCC2 (configuration not stated)	-3	0	78*	-3	-6
C=CCn1c(C2CC2)n[nH]c1=S	1	-7	12	-1	9
O=[N+]([O-])c1cc(CN2CCN(c3ccccc3)CC2)c(O)c2ncccc12	14	9	77*	10	-6
Cc1cc(O)ccc1N/C=C(\C#N)c1nc2ccccc2o1	13	-24	73*	4	-12
O=C1NC2(CCCCCC2)C(=O)N1Cc1cccc([N+](=O)[O-])c1	-4	-5	·	0	-5
CCOC(=O)N1CCN(CC(=O)Nc2ccc(Oc3ccccc3)cc2)CC1	1	-4	82*	2	12
CCc1ccc(Nc2nc(N)nc(CSc3nc4ccccc4s3)n2)cc1	1	5	73*	2	-2
Cc1ccc(NC(=O)c2cc(S(=O)(=O)NCCc3ccccc3)ccc2F)cc1Cl	-1	-1	84*	0	5
COc1ccc2c(c1)Cc1sc(NC(=O)c3ccccc3)nc1-2	3	10	84*	8	0
Cc1csc(=O)n1CC(=O)Nc1nc2ccccc2s1	-3	-20	·	1	9
O=[N+]([O-])c1ccc(N/N=C/c2ccc(O)c(O)c2O)c(S(=O)(=O)N2CCOCC2)c1	0	-14	-1	7	-2
CCOC(=O)c1c(C)nn(-c2ccc(NC(=O)CSCC(=O)O)cc2)c1C	-1	-5	3	2	-7
CCC1C/C(=C/c2ccco2)C(=O)/C(=C/c2ccco2)C1 (configuration not stated)	·	·	86*	·	·
CCCc1cc(C(=O)OC)c(NC(=O)OCC)s1	-2	-4	74*	-1	8
CCc1nnc(NC(=O)[C@@H](NC(=O)c2cccc(S(=O)(=O)N(CC)CC)c2)C(C)C)s1	-2	-2	83*	-1	6
COc1ccc(N2CCN(C(=O)CCNC(=O)c3ccc(C(C)(C)C)cc3)CC2)cc1	-1	3	41	0	6
O=Nc1c(-c2cccc([N+](=O)[O-])c2)nc2ncccn12	9	12	34	131*	13
COc1ccc2oc(=O)c(C(=O)NC(C)c3ccccc3)cc2c1 (configuration not stated)	-2	-10	·	-1	-26
COc1ccccc1CC(=O)Nc1ccon1	-3	-4	·	4	18
CCOc1ccc(C(C)=O)cc1COC(=O)c1ccc2c(c1)NC(=O)CS2	-3	11	·	-1	18
SMILES	UPR XBP1 act	Jurkat NFkB inh	CHOP inh	UPR CHOP act	697 NFkB inh
O=C(Nc1nc2ccccc2[nH]1)c1cccs1	0	-132	3	0	-128
O=C(COc1ccc2c3c(c(=O)oc2c1)CCCC3)NCCCN1CCOCC1	-5	-4	·	-1	3
CC(C)(C)C(=O)NN=C1CCC(c2ccccc2)CC1 (configuration not stated)	-9	19	·	0	-14
Cc1cc(C(=O)N2CCc3ccccc3C2)on1	-2	11	·	2	4
COc1ccc2nc(NC(=O)CSc3nc4ccccc4o3)sc2c1	1	-26	72*	0	-67
N#CC(C#N)=C(Nc1ccc(F)cc1)SCc1cccc(F)c1	2	6	85*	3	14
Cc1ccccc1C(=O)c1cccn1CC(=O)NC1CCCC(C)C1C (configuration not stated)	-2	3	·	1	0
CC(=O)N(c1ccccc1)C1CCCC1	-1	10	18	1	1
NC(=O)c1ccsc1NC(=O)COC(=O)Cc1cccc2ccccc12	-1	8	85*	0	-26
C[C@H]1CCC(=O)N([C@H](COc2ccccc2)Cc2ccccc2)CC1	2	3	·	0	14
COc1ccc(NS(=O)(=O)c2ccc(C)c(C(=O)N3CCCCCCC3)c2)cc1	0	-4	·	-2	-13
C(=N\Nc1nc(N2CCOCC2)nc(N2CCOCC2)n1)/c1cccnc1	1	0	-6	-2	30
Cc1ccc2nc(-c3ccc(NC(=O)CSc4nc(N)cc(=O)[nH]4)cc3)sc2c1	4	-121	73*	8	-177
Cc1ccc(NS(=O)(=O)c2ccc(C3CCCCC3)cc2)cc1	-3	8	95*	-1	-26
Cc1cc(/C=C2\SC(=Nc3ccc(F)cc3)NC2=O)c(C)n1-c1ccc(S(N)(=O)=O)cc1	4	19	77*	-2	-18
O=[N+]([O-])c1ccc(N/N=C\c2ccccc2OCc2ccccc2)cc1	0	16	76*	2	-15
CCOc1cc(-c2nc(-c3ccccc3OC)no2)cc(OCC)c1OCC	1	1	76*	-1	10
CCOC(=O)c1c(NC(=O)CN2C(=O)NC3(CCCCC3)C2=O)sc(C)c1-c1ccc(C)cc1	3	5	71*	3	4
O=C(Nc1ccc(Cl)cc1)Nc1csc([N+](=O)[O-])c1	8	-3	76*	14	-52
Cc1ccc(CN2CCc3c(OCc4ccc(F)cc4)cccc3C2=O)cc1	-2	16	69	2	-3
Cc1ccc(NC(=O)CSc2nnnn2-c2ccc3c(c2)OCO3)cc1C	-4	-7	92*	-4	12
CCOc1ccc2nc(NC(=O)CC3Oc4ccccc4NC3=O)sc2c1 (configuration not stated)	-2	3	-6	0	15
C[C@@]12C(=O)Nc3ccc(Br)cc3C(=O)N1[C@H]1c3cc(Br)ccc3OC[C@@H]1[C@@H]2c1ccccc1	0	17	·	2	15
CSCCC(NC(=O)c1ccccc1)C(=O)OCC(=O)Nc1ccc(C)c(Cl)c1 (configuration not stated)	-1	3	82*	-1	-5
Cc1ccc(S(=O)(=O)NC(=O)N(CCC#N)Cc2ccccc2)cc1	2	15	·	-3	12
